Calls of active or inactive are those of the source. The rule behind the calls is not given here.
Tests used:
Mus musculus [1] = assay: Hepatotoxicity in BALB/c mouse assessed as AST level in serum at 20 mg/kg/day, iv administered for five days (Rvb= 65 U/L); type: toxicity, organism-based; set-up: route intravenous; conditions: in vivo
Mus musculus [2] = assay: Renal toxicity in BALB/c mouse assessed as blood urea nitrogen level in serum at 5 mg/kg/day, iv administered for five days (Rvb= 20 mg/dl); type: organism-based; set-up: route intravenous; conditions: in vivo
Method in brief: (§1)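 Female BALB/c mice (n = 5 per dose), dosed once daily for 5 consecutive days p.o. (20 ml/kg) or i.v. (10 ml/kg) with compound in sterile water, prepared fresh daily under yellow light. Vehicle controls n = 5 per route. Clinical observations, body weights, serum chemistry and hematology on day 6 before necropsy; histopathology of formalin-fixed tissues. Chemistry analysed by one-way ANOVA with Dunnett's posttest.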

Mus musculus [3] = assay: Renal toxicity in BALB/c mouse assessed as phosphorus level in serum at 5 mg/kg/day, iv administered for five days (Rvb= 6.1 mg/dl); type: organism-based; set-up: route intravenous; conditions: in vivo; method in brief: as §1
[4] = Half life in rat liver microsome by HPLC-MS/MS analysis in presence of 10 uM NADPH; type: ADME; conditions: liver microsomes
Method in brief: (§2)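 Pooled liver microsomes (human, mouse, rat) with NADPH. Substrate added from DMSO to final 0.1, 1.0 or 10 μM, with 0.5% (vol/vol) organic solvent. Incubated at 37°C for up to 60 min. Stopped with 2 volumes of 7:1 methanol-water containing 0.1% TFA and 30 nM internal standard, then centrifuged. Remaining substrate was measured by HPLC-MS/MS, and t1/2 was obtained by one-phase exponential decay fit (t1/2 = 0.693/k).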

Mus musculus [5] = assay: Hepatotoxicity in BALB/c mouse assessed as alkaline phosphatase level in serum at 25 mg/kg/day, po administered for five days (Rvb= 129 U/L); type: toxicity, organism-based; set-up: route oral; conditions: in vivo
[6] = Half life in human liver microsome by HPLC-MS/MS analysis in presence of 0.1 uM NADPH; type: ADME; conditions: liver microsomes
Method in brief: (§3)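 Pooled liver microsomes with NADPH. Substrate at final 0.1, 1.0 and 10 μM with 0.5% DMSO, incubated up to 60 min at 37°C. Reactions were stopped with 7:1 methanol-water containing 0.1% TFA and 30 nM internal standard. Remaining substrate was measured by HPLC-MS/MS, and t1/2 came from a one-phase exponential decay fit.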

Mus musculus [7] = assay: Hepatotoxicity in BALB/c mouse assessed as alkaline phosphatase level in serum at 5 mg/kg/day, iv administered for five days (Rvb= 134 U/L); type: toxicity, organism-based; set-up: route intravenous; conditions: in vivo
[8] = Half life in human liver microsome by HPLC-MS/MS analysis in presence of 10 uM NADPH; type: ADME; conditions: liver microsomes; method in brief: as §2
Leishmania donovani [9] = assay: Antileishmanial activity against intracellular Leishmania donovani LV82 amastigotes; type: functional, organism-based
Method in brief: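 CD-1 mouse peritoneal macrophages, 5 × 10^4 cells/well in RPMI 1640 + 10% heat-inactivated FBS, adhered overnight. Infected overnight with stationary-phase LV82 promastigotes (5:1 parasite:macrophage), 37°C, 5% CO2. Medium then replaced with compound or vehicle for 72 h at 37°C. Methanol-fixed, Giemsa-stained; % infected macrophages counted at ×1,000. IC50 by four-parameter logistic nonlinear regression.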

Mus musculus [10] = assay: Hepatotoxicity in BALB/c mouse assessed as ALT level in serum at 5 mg/kg/day, iv administered for five days (Rvb= 34 U/L); type: toxicity, organism-based; set-up: route intravenous; conditions: in vivo
[11] = Half life in mouse liver microsome by HPLC-MS/MS analysis in presence of 1 uM NADPH; type: ADME; conditions: liver microsomes; method in brief: as §2
[12] = Half life in golden Syrian hamster liver microsomes by HPLC-MS/MS analysis in presence of 0.1 uM NADPH; type: ADME, Mesocricetus auratus, Microsome; method in brief: as §3
Mus musculus [13] = assay: Hepatotoxicity in BALB/c mouse assessed as ALT level in serum at 50 mg/kg/day, po administered for five days (Rvb= 36 U/L); type: toxicity, organism-based; set-up: route oral; conditions: in vivo
Mus musculus [14] = assay: Hepatotoxicity in BALB/c mouse assessed as alkaline phosphatase level in serum at 20 mg/kg/day, iv administered for five days (Rvb= 134 U/L); type: toxicity, organism-based; set-up: route intravenous; conditions: in vivo
[15] = Half life in human liver microsome by HPLC-MS/MS analysis in presence of 1 uM NADPH; type: ADME; conditions: liver microsomes; method in brief: as §3
Mus musculus [16] = assay: Hepatotoxicity in BALB/c mouse assessed as AST level in serum at 50 mg/kg/day, po administered for five days (Rvb= 70 U/L); type: toxicity, organism-based; set-up: route oral; conditions: in vivo
Mus musculus [17] = assay: Hepatotoxicity in BALB/c mouse assessed as ALT level in serum at 25 mg/kg/day, po administered for five days (Rvb= 36 U/L); type: toxicity, organism-based; set-up: route oral; conditions: in vivo
Mus musculus [18] = assay: Renal toxicity in BALB/c mouse assessed as blood urea nitrogen level in serum at 50 mg/kg/day, po administered for five days (Rvb= 29 mg/dl); type: organism-based; set-up: route oral; conditions: in vivo; method in brief: as §1
Leishmania donovani [19] = assay: Antileishmanial activity against Leishmania donovani axenic amastigotes; type: functional, organism-based
Leishmania donovani [20] = assay: Antileishmanial activity against Leishmania donovani promastigotes in ip dosed BALB/c mouse assessed as inhibition of liver parasitemia; type: functional, organism-based
Method in brief: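 Murine VL model in L. donovani-infected mice. Compounds were dissolved in water and given i.p. or p.o. once daily for 5 days (4 days for one i.p. regimen). Liver parasitemia was compared with untreated controls by unpaired Student's t test, P ≤ 0.05.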

Mus musculus [21] = assay: Renal toxicity in BALB/c mouse assessed as blood urea nitrogen level in serum at 20 mg/kg/day, iv administered for five days (Rvb= 20 mg/dl); type: organism-based; set-up: route intravenous; conditions: in vivo; method in brief: as §1
[22] = Half life in mouse liver microsome by HPLC-MS/MS analysis in presence of 0.1 uM NADPH; type: ADME; conditions: liver microsomes; method in brief: as §2
Leishmania major = assay: Antileishmanial activity against intracellular Leishmania major amastigotes; type: functional, organism-based
Leishmania donovani [23] = assay: Antileishmanial activity against antimony resistant Leishmania donovani MC8-R infected in mouse J774 macrophage; type: functional, organism-based
Mus musculus [24] = assay: Hepatotoxicity in BALB/c mouse assessed as AST level in serum at 25 mg/kg/day, po administered for five days (Rvb= 70 U/L); type: toxicity, organism-based; set-up: route oral; conditions: in vivo
[25] = Half life in golden Syrian hamster liver microsome by HPLC-MS/MS analysis in presence of 1 uM NADPH; type: ADME, Mesocricetus auratus; conditions: liver microsomes; method in brief: as §3
[26] = AUC (0 to infinity) in Swiss Webster mouse at 1 mg/kg, iv by HPLC-MS/MS analysis; type: ADME, organism-based; set-up: time infinity, dose 1 mg/kg, route intravenous; conditions: plasma
Method in brief: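 Male Swiss Webster mice, n = 3 per time point. For i.v., the compound was dissolved in sterile water, diluted 1:1 with 2× saline, and given as a tail-vein bolus over ~10–20 s. For p.o., it was given by gavage in sterile water. Dose volume was 5 ml/kg. Terminal plasma was taken from 5 min to 72 h and measured by HPLC-MS/MS (calibration 2.5–10,000 nM). Parameters came from noncompartmental analysis.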

Mus musculus [27] = assay: Hepatotoxicity in BALB/c mouse assessed as AST level in serum at 5 mg/kg/day, iv administered for five days (Rvb= 65 U/L); type: toxicity, organism-based; set-up: route intravenous; conditions: in vivo
Mus musculus [28] = assay: Renal toxicity in BALB/c mouse assessed as phosphorus level in serum at 20 mg/kg/day, iv administered for five days (Rvb= 6.1 mg/dl); type: organism-based; set-up: route intravenous; conditions: in vivo; method in brief: as §1
Mus musculus [29] = assay: Hepatotoxicity in BALB/c mouse assessed as alkaline phosphatase level in serum at 50 mg/kg/day, po administered for five days (Rvb= 129 U/L); type: toxicity, organism-based; set-up: route oral; conditions: in vivo
[30] = Half life in mouse liver microsome by HPLC-MS/MS analysis in presence of 10 uM NADPH; type: ADME; conditions: liver microsomes; method in brief: as §2

Row | Compound | Activity (Mus musculus [1]) | Activity (Mus musculus [2]) | Activity (Mus musculus [3]) | half-life [4] | Activity (Mus musculus [5]) | half-life [6] | Activity (Mus musculus [7]) | half-life [8] | IC50 (Leishmania donovani [9]) | Activity (Mus musculus [10]) | half-life [11] | half-life [12] | Activity (Mus musculus [13]) | Activity (Mus musculus [14]) | half-life [15] | Activity (Mus musculus [16]) | Activity (Mus musculus [17]) | Activity (Mus musculus [18]) | IC50 (Leishmania donovani [19]) | Activity (Leishmania donovani [20]) | also measured
1 | CC(C)Oc1cc(NC(=N)c2ccccn2)ccc1-c1ccc(-c2ccc(NC(=N)c3ccccn3)cc2OC(C)C)o1 | 76 U/L | 19 mg/dL | 7 mg/dL | > 2 h | 126 U/L | > 2 h | 103 U/L | > 2 h | 36 nM | 36 U/L | > 2 h | 0.65 h | 45 U/L | 104 U/L | > 2 h | 90 U/L | 44 U/L | 25 mg/dL | 500 nM | Active | Activity (Mus musculus [21]): 26 mg/dL; half-life [22]: 0.433 h; IC50 (Leishmania major): 14 nM; IC50 (Leishmania donovani [23]): 64 nM; Activity (Mus musculus [24]): 75 U/L; half-life [25]: > 2 h; AUC(0-inf) [26]: 2.53 µM·h; Activity (Mus musculus [27]): 76 U/L; Activity (Mus musculus [28]): 6.5 mg/dL; Activity (Mus musculus [29]): 123 U/L; half-life [30]: > 2 h
2 | CCOc1cc(NC(=N)c2ccccn2)ccc1-c1ccc(-c2ccc(NC(=N)c3ccccn3)cc2OCC)o1 | 89 U/L | 18 mg/dL | 7.1 mg/dL | > 2 h | 136 U/L | > 2 h | 113 U/L | > 2 h | 18 nM | 43 U/L | 0.783 h | 1.25 h | 34 U/L | 107 U/L | > 2 h | 77 U/L | 31 U/L | 27 mg/dL | 500 nM | Active | Activity (Mus musculus [21]): 27 mg/dL; half-life [22]: 0.25 h; IC50 (Leishmania major): 26 nM; IC50 (Leishmania donovani [23]): 160 nM; Activity (Mus musculus [24]): 67 U/L; half-life [25]: > 2 h; AUC(0-inf) [26]: 0.56 µM·h; Activity (Mus musculus [27]): 80 U/L; Activity (Mus musculus [28]): 7.3 mg/dL; Activity (Mus musculus [29]): 130 U/L; half-life [30]: > 2 h

Reference: ChEMBL document CHEMBL1275590, “Novel arylimidamides for treatment of visceral leishmaniasis” (Antimicrob Agents Chemother, 2010)
